# Screening results: PubChem BioAssay, Johns Hopkins Ion Channel Center
# TRPC4 inh: TRPC4 (mouse) channel inhibition | HEK293 TRPC4beta/mu-opioid, DAMGO-evoked Fluo4 calcium flux; stronger effect = lower value | B-score at 10 µM | Q9QUQ5 | 300,000 compounds, 0.39% hits;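 active = B-score over 3 SD under the library average, no early fluorescence shift, positive overall ratio signal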
# Target sequence (Q9QUQ5 whole entry, looked up): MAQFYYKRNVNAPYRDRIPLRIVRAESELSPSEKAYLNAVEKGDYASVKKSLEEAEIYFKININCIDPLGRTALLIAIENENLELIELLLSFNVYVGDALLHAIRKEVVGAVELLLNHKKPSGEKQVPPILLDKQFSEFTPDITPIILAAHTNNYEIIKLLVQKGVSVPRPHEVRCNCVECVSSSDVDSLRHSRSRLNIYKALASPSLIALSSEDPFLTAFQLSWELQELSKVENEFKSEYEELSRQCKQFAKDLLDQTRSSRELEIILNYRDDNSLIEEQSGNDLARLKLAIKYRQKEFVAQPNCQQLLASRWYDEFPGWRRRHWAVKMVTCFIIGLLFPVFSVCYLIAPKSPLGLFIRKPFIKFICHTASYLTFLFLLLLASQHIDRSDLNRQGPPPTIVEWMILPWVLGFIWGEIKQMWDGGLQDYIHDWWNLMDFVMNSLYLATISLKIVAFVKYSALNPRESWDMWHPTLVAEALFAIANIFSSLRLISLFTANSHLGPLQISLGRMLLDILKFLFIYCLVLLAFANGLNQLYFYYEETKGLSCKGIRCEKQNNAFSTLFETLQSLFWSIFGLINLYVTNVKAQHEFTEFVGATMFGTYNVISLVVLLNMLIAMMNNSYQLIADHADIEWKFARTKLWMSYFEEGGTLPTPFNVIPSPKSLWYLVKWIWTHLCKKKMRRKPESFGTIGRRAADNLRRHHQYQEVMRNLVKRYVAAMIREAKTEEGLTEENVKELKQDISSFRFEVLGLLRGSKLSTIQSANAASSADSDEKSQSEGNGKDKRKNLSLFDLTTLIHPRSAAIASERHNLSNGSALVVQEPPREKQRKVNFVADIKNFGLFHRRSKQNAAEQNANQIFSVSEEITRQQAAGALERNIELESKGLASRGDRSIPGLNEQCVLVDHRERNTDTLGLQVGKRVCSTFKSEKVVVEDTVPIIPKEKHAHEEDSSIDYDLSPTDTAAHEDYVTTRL
#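 Assay system: HEK293 cells with stable TRPC4beta plus mu-opioid receptor expression; Probe or stimulus: DAMGO in two steps, submaximal then maximal; Dosing: single-point compound dosing; Measured by: Fluo4 calcium-dye fluorescence, kinetic read; Read-out basis: B score from integrated Fluo4 fluorescence ratio.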
# TRPC6 act: mouse TRPC6 channel activation; HEK293-TRPC6 membrane potential dye fluorescence; stronger effect = higher value; B-score at 10 µM; 310,000 compounds, 0.13% hits;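 active = B-score of the integrated fluorescence ratio above library mean plus 3 SD, and starting fluorescence ratio within library mean plus 5 SD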;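 also: higher score means more depolarization so channel activation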
# TRPC6 inhibitor: blocks the mouse TRPC6 cation channel. B-score at 10 µM. HEK293-TRPC6, membrane potential dye, ACh-evoked depolarization; stronger effect = lower value. 310,000 compounds, 1.1% hits;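 active = B-score under library mean minus 3 SD, initial fluorescence not abnormally high, positive integrated signal ratio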;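 also: B-score derived from integrated fluorescence ratio over the kinetic read; more negative B-score means stronger inhibition of depolarization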
# TRPC4 act: activators of mouse TRPC4 channel; B-score at 10 µM; HEK293 TRPC4beta/mu-opioid, Fluo4 calcium fluorescence; stronger effect = higher value; 310,000 compounds, 0.49% hits; Q9QUQ5;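 active = B-score above 5 SD of library B-scores, and initial fluorescence ratio not above library mean plus 5 SD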;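 also: positive B-score marks a calcium rise read as TRPC4 activation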
#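 Test system: HEK293 cells stably co-expressing mouse TRPC4beta and mu-opioid receptor | Schedule: Fluo4 dye loading 45 min at room temperature, 110 s recording | Measured by: Kinetic Fluo4 calcium fluorescence, 5 s baseline at 1 Hz | Evaluation: B score of integrated ratio | Controls: Buffer (low) and maximal DAMGO (high)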
# TRPC4 potent: allosterically enhances the mouse TRPC4 cation channel; HEK293 TRPC4beta/mu-opioid, DAMGO EC20, Fluo-4 Ca2+ flux; stronger effect = higher value; B-score at 10 µM; 310,000 compounds, 0.42% hits; AID 2227;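 active = B-score of calcium response area above 5 SD of library B-scores, with initial fluorescence ratio within 5 SD of library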
# A number is an active result; 0 = inactive; - = not tested or not shown; ! = not confirmed by another sample. An excerpt weighted towards active compounds, which were near 2.3% of everything screened.
SMILES,TRPC4 inh,TRPC6 act,TRPC6 inhibitor,TRPC4 act,TRPC4 potent
NC1=NC2(CCN(Cc3ccccc3)CC2)n2c(nc3ccccc32)N1,0,0,0,87,0
CC(=O)c1ccc(S(=O)(=O)NCc2ccc(C(=O)NCC(c3ccccc3)N(C)C)cc2)cc1 (stereo not given),0,0,0,177,0
O=C(COc1ccccc1)NNC(=S)NC(=O)c1ccc(Cl)cc1Cl,0,0,0,69,0
CN1CCN(C(=S)NC(CC(=O)c2ccccc2)c2ccccc2)CC1 (stereo not given),0,0,0,0,0
Oc1ccccc1Oc1ncc(Br)c(Cl)n1,0,0,0,0,0
O=c1oc2ccccc2c(O)c1/C=C1\C=Nc2ccccc21,0,0,0,85,0
CCCCC(=O)NC(=S)NNC(=O)c1ccc(Cl)cc1Cl,0,0,0,165,0
CC1(c2ccc(OC(F)F)cc2)NC(=O)N(CC(=O)Nc2cccnc2Cl)C1=O (stereo not given),0,0,0,62,0
CN(C)C(CNC(=O)c1ccc2nc[nH]c2c1)c1ccccc1 (stereo not given),0,0,0,142,0
COc1cc(C2N(c3ccc(Cl)c(Cl)c3)C(=O)C3CCCN32)cc(OC)c1OC (stereo not given),0,0,0,81,0
COc1cc(C(=O)NCC(c2cccs2)N(C)C)cc(Cl)c1OC(C)C (stereo not given),0,0,0,63,0
CCN(CC)C(=S)SC1CCCCN(C(=O)c2ccccc2)C1=O (stereo not given),0,0,0,0,0
COc1ccc(C2NC(C(=O)O)Cc3c2[nH]c2ccccc32)cc1CN1CCN(c2ccc(F)cc2)CC1 (stereo not given),-6,0,0,0,0
Nc1nc2ccccc2n1CCOc1ccc(Cl)cc1,-7,0,0,0,0
O=S(=O)(Nc1ncccn1)c1ccc(NS(=O)(=O)c2cc(Cl)ccc2Cl)cc1,0,0,0,0,0
Cc1nc(Cl)c(Cl)n1CCOc1ccccc1,-8,0,0,0,0
CCOc1ccc(NC(=O)C(CC(=O)O)Cc2ccc(C)cc2)cc1 (stereo not given),0,0,0,0,0
CCC(C)n1c(SCC(=O)Nc2cc(C)on2)nc2ccccc2c1=O (stereo not given),0,0,0,44,0
Cn1nc(-c2ccc(NCCO)c([N+](=O)[O-])c2)c2ccccc2c1=O,0,0,0,0,0
CSCCC(NC(=O)c1ccccc1)C(=O)Nc1ccc(NC(C)=O)cc1 (stereo not given),0,0,-5.2,0,0
COC(=O)c1ccc(Oc2nc(Nc3ccc(C)c(C)c3)nc(N(C)C)n2)cc1,0,0,0,0,0
Cc1ccccc1NC(=O)CC(O)(C(F)(F)F)C(F)(F)F,0,0,0,0,0
CSc1nc(NCC(C)C)c2c3c(sc2n1)CN(C)CC3,0,0,0,0,0
COc1cccc(/C=N/n2c(COc3ccccc3)n[nH]c2=S)c1,0,0,0,0,0
Cc1cc(C)c2sc(N(CCCN(C)C)C(=O)c3ccc(S(=O)(=O)N4CCc5ccccc5C4)cc3)nc2c1,0,0,0,0,0
SMILES,TRPC4 inh,TRPC6 act,TRPC6 inhibitor,TRPC4 act,TRPC4 potent
Cc1occc1C(=O)NNC(=S)NC(=O)COc1ccc(Cl)cc1Cl,0,0,0,87,0
COc1ccc(S(=O)(=O)NCC2CCCN(C(=O)CCC(F)(F)F)C2)cc1 (stereo not given),0,0,0,0,0
N=c1n(CCO)c2ccccc2n1Cc1ccc(Cl)cc1,-6,0,0,0,0
CN(C)CCCN(C(=O)c1ccco1)c1nc2cc3c(cc2s1)OCO3,0,0,-7.83,0,0
O=C1CC(c2ccc(F)cc2)CC(O)=C1C=NCCN1CCN(C(=O)Nc2ccccc2)CC1 (stereo not given),0,0,0,0,0
Nc1ncc(Br)cc1S(=O)(=O)Nc1cc(C(F)(F)F)cc(C(F)(F)F)c1,0,0,0,46,0
CCC1CCCCN1S(=O)(=O)c1ccc(C(=O)Nc2nnc(-c3ccccc3Cl)o2)cc1 (stereo not given),0,0,0,65,0
COc1cccc(CCNC(=O)CCCC(=O)c2ccccc2)c1,0,0,0,0,0
CC(C)Cc1nnc(NC(=O)c2ccc(N3CCCC3=O)cc2)s1,0,0,0,0,0
COc1cc([N+](=O)[O-])ccc1-c1ccc(/C=N/NC(=O)c2ccccc2O)o1,0,0,0,0,0
CCc1cc(=O)oc2cc(C)cc(OCC(=O)NCCCn3ccnc3)c12,0,0,0,0,0
CCn1c(SCc2ccccc2)nc2cc(S(N)(=O)=O)ccc21,0,0,0,0,0
CCOC(=O)c1c(NC(=O)CSc2ncn[nH]2)sc(C(C)=O)c1C,0,0,0,0,0
CC(=O)c1ccc(C(=O)N(CCN(C)C)c2nc3c(Cl)cccc3s2)cc1,0,0,0,0,0
C=CCc1ccccc1OCC(O)CN1CCN(Cc2ccc3c(c2)OCO3)CC1 (stereo not given),-7!,0,0,0,0
Cc1ccc(-n2cc(CNC(C)c3cnn(C)c3C)c(-c3ccc(F)cc3)n2)cc1 (stereo not given),0,0,0,184,0
CNC[C@H](O)c1ccc(O)c(O)c1,0,0,0,0,0
CCCOc1ccccc1NS(=O)(=O)c1ccc2[nH]c(=O)[nH]c2c1,0,0,0,0,0
C=C[C@H]1[C@H](OC2OC(CO)C(O)C(O)C2O)OC=C(C(=O)OC)[C@H]1C[C@H]1CC(=O)C[C@H](CC(=O)CCc2ccc(O)cc2)O1 (stereo not given in full),0,0,0,0,0
CCC(=O)N(C)CCc1cc2c(c(OC)c1/C=N/NC(=O)c1ccc(Br)cc1)OCO2,-7,0,0,0,0
C=CCc1ccccc1OCC(O)CN1CCN(c2ccccc2OC)CC1 (stereo not given),-6,0,0,0,0
Cc1cc(C)c2c(n1)SCC(=O)N2CC(=O)Nc1ccc(F)cc1,0,0,0,0,0
COc1ccccc1N1CCN(c2cc(N3CCCC3)nc(C)n2)CC1,0,0,0,0,0
COc1ccc(-c2cc(C(=O)NCC(c3ccccc3)N(C)C)c3ccccc3n2)cc1OC (stereo not given),0,0,0,90,0
CCN1C(=O)/C(=C\N2CCCc3ccccc32)SC1=S,0,0,0,0,20
SMILES,TRPC4 inh,TRPC6 act,TRPC6 inhibitor,TRPC4 act,TRPC4 potent
COc1ccc(C(CCN2CCCC(C)C2)c2c(OC)cc(OC)c3c(-c4ccccc4)cc(=O)oc23)cc1 (stereo not given),0,0,0,0,0
Cc1ccc(C)c(OCCCN2CCNCC2)c1,0,0,0,0,0
COC(=O)c1ccc(OCC(O)CN2CCc3cc(OC)c(OC)cc3C2c2ccccc2)cc1 (stereo not given),0,0,0,0,11
Cc1ccc(C2=NCCn3c2c2ccc(C(F)(F)F)cc2[n+]3[O-])cc1,0,0,0,0,0
CC(=O)N1CCN(c2ccc(OC[C@H]3CO[C@](Cn4ccnc4)(c4ccc(Cl)cc4Cl)O3)cc2)CC1,0,0,0,52,0
O=C(COC(=O)c1cccc([N+](=O)[O-])c1)NCc1cccs1,-,0,0,0,0
CC1CC(C)CN(CCCNC(=O)COc2cc(=O)n(C)c3ccccc23)C1 (stereo not given),0,0,0,85,10
COc1cc(/C=C2/C(=O)ON=C2c2ccccc2)ccc1O,0,0,0,0,0
Cc1ccc(N(CC(=O)N2CCCCCC2)S(=O)(=O)c2ccccc2)cc1,0,0,0,0,0
